Laboratory results: ChEMBL document CHEMBL2321859, “Cytotoxic betulin-derived hydroxypropargylamines trigger apoptosis” (Bioorg Med Chem, 2013)
≈ marks a conversion by molar mass, not a printed value. Calls of active or inactive are those of the source. The rule behind the calls is not given here.

What was measured:
NIH3T3 = experiment: Cytotoxicity against mouse NIH/3T3 cells assessed as cell viability after 96 hrs by SRB assay; type: cell-based; conditions: NIH3T3, 96 h
[1] = Cytotoxicity against human 518A2 cells assessed as cell viability after 96 hrs by SRB assay; type: functional, cell-based; conditions: Homo sapiens, 518A2, 96 h
8505C = experiment: Cytotoxicity against human 8505C cells assessed as cell viability after 96 hrs by SRB assay; type: functional, cell-based; conditions: Homo sapiens, 8505C, 96 h
[2] = Cytotoxicity against human A253 cells assessed as cell viability after 96 hrs by SRB assay; type: functional, cell-based; conditions: Homo sapiens, A253, 96 h
A2780 = experiment: Cytotoxicity against human A2780 cells assessed as cell viability after 96 hrs by SRB assay; type: functional, cell-based; conditions: Homo sapiens, A2780, 96 h
A549 [3] = experiment: Cytotoxicity against human A549 cells assessed as cell viability after 96 hrs by SRB assay; type: functional, cell-based; conditions: Homo sapiens, A549, 96 h
DLD-1 = experiment: Cytotoxicity against human DLD1 cells assessed as cell viability after 96 hrs by SRB assay; type: functional, cell-based; conditions: Homo sapiens, DLD-1, 96 h
MCF7 = experiment: Cytotoxicity against human MCF7 cells assessed as cell viability after 96 hrs by SRB assay; type: functional, cell-based; conditions: Homo sapiens, MCF7, 96 h
[4] = Cytotoxicity against human Lipo cells assessed as cell viability after 96 hrs by SRB assay; type: functional, cell-based; conditions: Homo sapiens, Lipo, 96 h
SW-1736 = experiment: Cytotoxicity against human SW1736 cells assessed as cell viability after 96 hrs by SRB assay; type: functional, cell-based; conditions: Homo sapiens, SW-1736, 96 h
A549 [5] = experiment: Induction of apoptosis in human A549 cells assessed as cell shrinking by acridine orange/propidium iodide staining; type: functional, cell-based
A549 [6] = experiment: Cell cycle arrest in human A549 cells assessed as accumulation at G2/M phase by acridine orange/propidium iodide staining; type: functional, cell-based
A549 [7] = experiment: Induction of apoptosis in human A549 cells assessed as chromatin condensation by acridine orange/propidium iodide staining; type: functional, cell-based
A549 [8] = experiment: Induction of apoptosis in human A549 cells assessed as DNA fragmentation by DNA laddering assay; type: functional, cell-based
In short: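 DNA fragmentation was checked by DNA laddering in treated human cancer cells, as an indicator of apoptotic cell death.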

A549 [9] = experiment: Induction of apoptosis in human A549 cells assessed as membrane blebbing by acridine orange/propidium iodide staining; type: functional, cell-based
A549 [10] = experiment: Induction of apoptosis in human A549 cells assessed as early apoptotic cells at 10 uM after 6 hrs by annexin V/propidium iodide staining-based FACS flow cytometric analysis relative to control; type: functional
In short: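 A549 cells incubated 6 h with compound, then analysed by FACS annexin V/propidium iodide assay. Phosphatidylserine translocation to the outer membrane was taken as the early-apoptosis marker. Cells were scored as percentage dying by necrosis versus programmed cell death. Betulinic acid and maslinic acid were the reference standards.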

[11] = Solubility of the compound in water/DMSO mixture; type: physicochemical
In short: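 Solubility was measured in water/DMSO (95:5, v/v) by HPLC with UV/vis detection.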

| solubility ([11]; water/DMSO mixture, read-out: solubility) [µg/mL] | SMILES | IC50 (NIH3T3) [µM] | IC50 [1] [µM] | IC50 (8505C) [µM] | IC50 [2] [µM] | IC50 (A2780) [µM] | IC50 (A549 [3]) [µM] | IC50 (DLD-1) [µM] | IC50 (MCF7) [µM] | IC50 [4] [µM] | IC50 (SW-1736) [µM] | Activity (A549 [5]) | Activity (A549 [6]) | Activity (A549 [7]) | Activity (A549 [8]) | Activity (A549 [9]) | Activity (A549 [10]) [%] | solubility ([11]; buffer) [µg/mL] |
| --- | --- | --- | --- | --- | --- | --- | --- | --- | --- | --- | --- | --- | --- | --- | --- | --- | --- | --- |
| – | C=C(C)[C@@H]1CC[C@]2([C@H](O)C#CCN3CCSCC3)CC[C@]3(C)[C@H](CC[C@@H]4[C@@]5(C)CC[C@H](OC(C)=O)C(C)(C)[C@@H]5CC[C@]43C)[C@@H]12 | 8.8 | 9.3 | 2 | 7.5 | 4.3 | 16.3 | 19 | 3.8 | 3.5 | 3.7 | – | – | – | – | – | – | – |
| – | C=C(C)[C@@H]1CC[C@]2([C@@H](O)C#CCN(CCC)CCC)CC[C@]3(C)[C@H](CC[C@@H]4[C@@]5(C)CC[C@H](OC(C)=O)C(C)(C)[C@@H]5CC[C@]43C)[C@@H]12.CI | 6.8 | 4.6 | 4.1 | 3.5 | 2.3 | 4.5 | 4.8 | 3.2 | 4.3 | 3.2 | Active | Active | Active | Active | Active | >90 | – |
| – | C#C[C@H](O)[C@]12CC[C@@H](C(=C)C)[C@@H]1[C@H]1CC[C@@H]3[C@@]4(C)CC[C@H](OC(C)=O)C(C)(C)[C@@H]4CC[C@@]3(C)[C@]1(C)CC2 | 32.3 | 32.5 | 22.9 | 16.5 | 9.3 | 42.2 | > 30 | 20.5 | 28.9 | 23 | – | – | – | – | – | – | – |
| 182 (≈ 332 µM) | C=C(C)[C@@H]1CC[C@]2([C@H](O)C#CCN3CCCC3)CC[C@]3(C)[C@H](CC[C@@H]4[C@@]5(C)CCC(=O)C(C)(C)[C@@H]5CC[C@]43C)[C@@H]12 | 6.4 | 5.6 | 3.4 | 3.4 | 3.6 | 3.5 | 2.6 | 3.1 | 5.6 | 6 | – | – | – | – | – | – | – |
| – | C=C(C)[C@@H]1CC[C@]2([C@H](O)C#CCN(C(C)C)C(C)C)CC[C@]3(C)[C@H](CC[C@@H]4[C@@]5(C)CC[C@H](O)C(C)(C)[C@@H]5CC[C@]43C)[C@@H]12 | 6.2 | 6.4 | 5.8 | 8.2 | 5.4 | 8.3 | 9.1 | 8.2 | 10.3 | 4 | – | – | – | – | – | – | – |
| – | C#C[C@H](O)[C@]12CC[C@@H](C(=C)C)[C@@H]1[C@H]1CC[C@@H]3[C@@]4(C)CC[C@H](O)C(C)(C)[C@@H]4CC[C@@]3(C)[C@]1(C)CC2 | 10.5 | 15.1 | 16.1 | 14.1 | 9.7 | 20.4 | 21.9 | 11.9 | 12.9 | 13 | – | – | – | – | – | – | – |
| – | C=C(C)[C@@H]1CC[C@]2([C@@H](O)CCCN(C(C)C)C(C)C)CC[C@]3(C)[C@H](CC[C@@H]4[C@@]5(C)CC[C@H](O)C(C)(C)[C@@H]5CC[C@]43C)[C@@H]12 | 1.7 | 2.1 | 2.3 | 1.8 | 1.6 | 2.2 | 2.3 | 0.7 | 2.3 | 1.7 | Active | Active | Active | Active | Active | >90 | – |
| – | C=C(C)[C@@H]1CC[C@]2([C@H](O)C#CCN3CCCCCC3)CC[C@]3(C)[C@H](CC[C@@H]4[C@@]5(C)CC[C@H](OC(C)=O)C(C)(C)[C@@H]5CC[C@]43C)[C@@H]12 | 17 | 22.4 | 32.3 | 20.1 | 14.4 | 47 | 40.8 | 13.5 | > 30 | 32.3 | – | – | – | – | – | – | – |
| – | C=C(C)[C@@H]1CC[C@]2(C(=O)O)CC[C@]3(C)[C@H](CC[C@@H]4[C@@]5(C)CC[C@H](O)C(C)(C)[C@@H]5CC[C@]43C)[C@@H]12 [BETULINIC ACID] | 10 | – | – | – | 11 | – | – | – | 9.7 | – | – | – | – | – | – | – | 166 (≈ 363 µM) |
